Experimental data from ChEMBL document CHEMBL1649384, “Synthesis and antiproliferative activity of novel symmetrical alkylthio- and alkylseleno-imidocarbamates” (Eur J Med Chem, 2011).

Key:
[1] = system: MCF7; assay: Cytotoxicity against human MCF7 cells after 72 hrs by MTT assay; format: functional; conditions: MCF7, 72 h
Outline: (§1)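 Cells seeded per well: Hep-G2 1×10⁴, HT-29 4×10³, K-562 4×10³, MCF-7 1.2×10⁴, MCF-10A 7×10³, PC-3 2×10³. MCF-10A were grown in supplemented MEBM at 37 °C, 5% CO₂. Five concentrations were tested between 0.01 and 100, with 72 h exposure. Formazan was read by A590. GI₅₀ was taken relative to untreated controls, from at least three independent experiments.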

[2] = system: HT-29; assay: Cytotoxicity against human HT-29 cells after 72 hrs by MTT assay; format: functional; conditions: HT-29, 72 h; for CC50: read-out: LC50 (the source's name); outline: as §1
[3] = system: K562; assay: Cytotoxicity against human K562 cells after 72 hrs by MTT assay; format: functional; conditions: K562, 72 h; for CC50: read-out: LC50 (the source's name); outline: as §1
[4] = system: HepG2; assay: Cytotoxicity against human HepG2 cells after 72 hrs by MTT assay; format: functional; conditions: HepG2, 72 h; for CC50: read-out: LC50 (the source's name); outline: as §1
[5] = system: PC-3; assay: Cytotoxicity against human PC3 cells after 72 hrs by MTT assay; format: functional; conditions: PC-3, 72 h; for CC50: read-out: LC50 (the source's name); outline: as §1
[6] = Cytotoxicity against human MCF10A cells after 72 hrs by MTT assay; format: cell-based, MCF-10A; conditions: for GI50 at 72 h: MCF10A cells; for LC50 / TGI: mcf-10a, 72 h; outline: as §1
[7] = system: PC-3; assay: Cytotoxicity against human PC3 cells after 72 hrs by CV method; format: functional; conditions: PC-3, 72 h
Outline: (§2)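 Crystal violet check of the MTT data: eight concentrations between 0.01 and 100, with 72 h exposure. Cells were fixed in 4% formaldehyde for at least 20 min, then stained with 0.1% crystal violet for 30 min. GI₅₀ is the concentration halving growth relative to untreated controls.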

[8] = system: HT-29; assay: Cytotoxicity against human HT-29 cells after 72 hrs by CV method; format: functional; conditions: HT-29, 72 h; outline: as §2
[9] = system: MCF7; assay: Induction of apoptosis in human MCF7 cells assessed as apoptotic cells at 15 uM after 24 hrs by TUNEL assay; format: functional
Outline: (§3)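 TUNEL (Apo-Direct) on MCF-7 cells treated with compound or vehicle, with camptothecin as positive control. Cells were fixed in paraformaldehyde and then ethanol, labelled with FITC-dUTP for 1 h at 37 °C, counterstained with PI/RNase, and analysed by flow cytometry. Read-out is % apoptotic cells, mean ± SEM of three independent experiments in duplicate wells.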

[10] = system: MCF7; assay: Induction of apoptosis in human MCF7 cells assessed as apoptotic cells at 15 uM after 48 hrs by TUNEL assay; format: functional; outline: as §3
[11] = system: MCF7; assay: Induction of apoptosis in human MCF7 cells assessed as accumulation at subG1 phase at 15 uM after 24 hrs by DNA flow cytometric assay; format: functional
Outline: (§4)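 Exponentially growing MCF-7 cells were given compound or vehicle, with camptothecin as positive control. Cells were fixed in 1% paraformaldehyde in PBS pH 7.4 on ice for 1 h, then in 70% ethanol at −20 °C for 30 min. They were stained with PI/RNase for 30 min at RT in the dark. DNA content was measured by flow cytometry as % of total cells. Mean ± SEM of three independent experiments, duplicate wells.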

[12] = system: MCF7; assay: Induction of apoptosis in human MCF7 cells assessed as accumulation at G0/G1 phase at 15 uM after 24 hrs by DNA flow cytometric assay; format: functional; outline: as §4
[13] = system: MCF7; assay: Induction of apoptosis in human MCF7 cells assessed as accumulation at S phase at 15 uM after 24 hrs by DNA flow cytometric assay; format: functional; outline: as §4
[14] = system: MCF7; assay: Induction of apoptosis in human MCF7 cells assessed as accumulation at G2/M phase at 15 uM after 24 hrs by DNA flow cytometric assay; format: functional; outline: as §4
[15] = system: MCF7; assay: Induction of apoptosis in human MCF7 cells assessed as accumulation at subG1 phase at 15 uM after 48 hrs by DNA flow cytometric assay; format: functional; outline: as §4
[16] = system: MCF7; assay: Induction of apoptosis in human MCF7 cells assessed as accumulation at G0/G1 phase at 15 uM after 48 hrs by DNA flow cytometric assay; format: functional; outline: as §4
[17] = system: MCF7; assay: Induction of apoptosis in human MCF7 cells assessed as accumulation at S phase at 15 uM after 48 hrs by DNA flow cytometric assay; format: functional; outline: as §4
[18] = system: MCF7; assay: Induction of apoptosis in human MCF7 cells assessed as accumulation at G2/M phase at 15 uM after 48 hrs by DNA flow cytometric assay; format: functional; outline: as §4

Row | SMILES | GI50 [1] [µM] | TGI [1] [µM] | GI50 [2] [µM] | TGI [2] [µM] | CC50 [2] [µM] | GI50 [3] [µM] | TGI [3] [µM] | CC50 [3] [µM] | GI50 [5] [µM] | TGI [5] [µM] | CC50 [5] [µM] | Activity [10] [%] | Activity [11] [%] | Activity [12] [%] | Activity [13] [%] | Activity [14] [%] | Activity [15] [%] | Activity [16] [%] | Activity [17] [%] | Activity [18] [%] | further results
1 | C[Se]/C(=N\C(=O)c1cccs1)NC(=O)c1cccs1 | 0.0034 | 5.64 | 0.00034 | > 100 | > 100 | 6.07 | > 100 | > 100 | 1.34 | 63 | > 100 | 71.08 | 9.31 | 45.32 | 18.3 | 23.85 | 14.14 | 35.25 | 25.21 | 22.74 | LC50 [1]: > 100 µM; GI50 [4]: 0.63 µM; TGI [4]: 1.5 µM; CC50 [4]: 12.5 µM; GI50 at 72 h [6]: 9.26 µM; LC50 [6]: 73.51 µM; TGI [6]: 41.14 µM; GI50 [7]: 0.63 µM; GI50 [8]: 9 µM; Activity [9]: 29.35%
2 | CC[C@@]1(O)C(=O)OCc2c1cc1n(c2=O)Cc2cc3ccccc3nc2-1 [CAMPTOTHECIN] | 0.01 | 0.16 | 0.05 | 31.6 | 31.6 | 0.06 | 50.1 | > 100 | 0.06 | > 100 | > 100 | 71.45 | 10.92 | 65.62 | 10.4 | 11.51 | 25.73 | 41.61 | 16.91 | 15.15 | Activity [9]: 21.25%
3 | C[Se]/C(=N\C(=O)c1cnc2ccccc2c1)NC(=O)c1cnc2ccccc2c1 | 0.66 | 8.03 | 0.2 | > 100 | > 100 | 3.8 | 29.9 | 74.8 | 2.33 | 43.6 | > 100 | 27.19 | 10.29 | 73.06 | 8.1 | 7.21 | 11.34 | 32.87 | 32.68 | 19.97 | LC50 [1]: 60.7 µM; GI50 [4]: 4.16 µM; TGI [4]: 23.7 µM; CC50 [4]: 87.8 µM; GI50 at 72 h [6]: 20.3 µM; LC50 [6]: 83.86 µM; TGI [6]: 52.1 µM; GI50 [7]: 1.42 µM; GI50 [8]: 0.46 µM
